Here are results for 47 compounds from ChEMBL document CHEMBL3120087, “3D QSAR studies based in silico screening of 4,5,6-triphenyl-1,2,3,4-tetrahydropyrimidine analogs for anti-inflammatory activity” (2014).

Assay [1] concerns Rattus norvegicus. Description: Antiinflammatory activity in rat assessed as reduction of paw edema. The assay is classed as functional. Summed up: (§1)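 Albino rats of either sex (150–200 g), six per group, fasted 12 h with water only. […] Paw volume measured by plethysmometer immediately (initial) and then hourly to 4 h. Mean paw volume ± SEM reported with % inhibition of edema versus control.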

The test system of assay [2] is Rattus norvegicus. The experiment in a line: Antiinflammatory activity in albino rat assessed as inhibition of carrageenan-induced paw edema at 20 mg/kg, po administered 1 hr prior to carrageenan challenge measured after 4 hrs relative to vehicle-treated control. The assay is classed as functional. Summed up:
as §1
In general terms: The carrageenan paw model is a standard test of acute inflammation.

Assay [3] concerns Rattus norvegicus. The experiment in a line: Antiinflammatory activity in albino rat assessed as inhibition of carrageenan-induced paw edema at 20 mg/kg, po administered 1 hr prior to carrageenan challenge measured after 1 hr relative to vehicle-treated control. The assay is classed as functional. Summed up: as §1
Assay [4] concerns Rattus norvegicus. The experiment in a line: Antiinflammatory activity in albino rat assessed as inhibition of carrageenan-induced paw edema at 20 mg/kg, po administered 1 hr prior to carrageenan challenge measured after 2 hrs relative to vehicle-treated control. The assay is classed as functional. Summed up:
as §1

The subject of assay [5] is Rattus norvegicus. The experiment in a line: Antiinflammatory activity in albino rat assessed as inhibition of carrageenan-induced paw edema at 20 mg/kg, po administered 1 hr prior to carrageenan challenge measured after 3 hrs relative to vehicle-treated control. The assay is classed as functional. Summed up:
as §1

Assay [6] addresses T1, Prostaglandin G/H synthase 1 (Ovis aries) (UniProt P05979).
T1 sequence (whole entry): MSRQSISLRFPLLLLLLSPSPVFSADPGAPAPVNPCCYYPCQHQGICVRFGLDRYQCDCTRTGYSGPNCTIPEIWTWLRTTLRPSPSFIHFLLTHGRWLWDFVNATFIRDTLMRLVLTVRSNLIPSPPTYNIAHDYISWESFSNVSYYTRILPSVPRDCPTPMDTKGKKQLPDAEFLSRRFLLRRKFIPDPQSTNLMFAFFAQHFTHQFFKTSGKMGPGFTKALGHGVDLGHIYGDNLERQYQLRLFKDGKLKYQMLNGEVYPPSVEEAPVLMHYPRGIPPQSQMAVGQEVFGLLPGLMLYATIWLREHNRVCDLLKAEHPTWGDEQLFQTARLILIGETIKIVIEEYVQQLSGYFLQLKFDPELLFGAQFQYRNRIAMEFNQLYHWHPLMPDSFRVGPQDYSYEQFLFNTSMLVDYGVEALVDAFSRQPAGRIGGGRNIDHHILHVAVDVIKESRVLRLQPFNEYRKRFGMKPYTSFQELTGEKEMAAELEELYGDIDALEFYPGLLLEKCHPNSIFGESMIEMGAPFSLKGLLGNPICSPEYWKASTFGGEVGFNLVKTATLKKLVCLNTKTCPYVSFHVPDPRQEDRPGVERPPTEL
The experiment in a line: Inhibition of ovine COX1 using TMPD as substrate at 20 uM incubated for 5 mins prior to substrate addition measured after 5 mins by colorimetry. Summed up: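 Colorimetric COX assay using peroxidase activity of ovine cyclooxygenase to oxidize TMPD. Assay mixture mixed and incubated at 25 °C for 5 min. Enzyme activity read as absorbance at 590 nm.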

Assay [7] deals with Rattus norvegicus. The experiment in a line: Antiinflammatory activity in albino rat assessed as inhibition of carrageenan-induced paw edema at 20 mg/kg, po administered 1 hr prior to carrageenan challenge measured after 24 hrs relative to vehicle-treated control. It is filed as functional.

As for `O=C(O)CC1=C(c2ccc(Cl)cc2)N=C(S)NC1c1ccco1` (configuration not stated), the “log(activity)” value in the assay with Rattus norvegicus [1] is recorded as 0.24. Consider `COc1ccc(OC)c(C2NC(=O)NC(c3ccc(Cl)cc3)=C2c2ccc(S(N)(=O)=O)cc2)c1` (configuration not stated), for which the inhibition in vivo at 20 mg/kg came to 14.3% in the assay on Rattus norvegicus [2], 18% in the assay on Rattus norvegicus [3], 28.1% in the assay with Rattus norvegicus [4] and 24.4% in the assay on Rattus norvegicus [5]. With `CS(=O)(=O)c1ccc(C2=C(c3ccccc3)C(c3ccccc3)NC(=S)N2)cc1` (configuration not stated), the inhibition in vivo at 20 mg/kg in the assay with Rattus norvegicus [2] turned out to be 18.4%; in the assay on Rattus norvegicus [3] it was 46.9%; in the assay on Rattus norvegicus [4], 30.9%; in the assay on Rattus norvegicus [5], 43.1%. As to `O=C(O)CC1=C(c2ccc(Cl)cc2)N=C(S)NC1c1ccc(Cl)cc1` (configuration not stated), in the assay on Rattus norvegicus [1], the “log(activity)” value is on record as 0.82.

Consider `CN(C)c1ccc(C2NC(=O)NC(c3ccc(S(C)(=O)=O)cc3)=C2c2ccccc2)cc1` (configuration not stated), for which the inhibition in vivo at 20 mg/kg amounted to 9.52% in the assay with Rattus norvegicus [2], 46.9% with Rattus norvegicus [3], 41.4% in the assay on Rattus norvegicus [4] and 26.9% with Rattus norvegicus [5]. The compound also had an inhibition in assay [6] of 2.36%. `N=C1NC(c2ccc(Cl)cc2)=C(CC(=O)O)C(c2ccco2)N1` (configuration not stated): the “log(activity)” value with Rattus norvegicus [1] stood at 0.56. For the compound `O=C(O)CC1=C(c2ccc(Cl)cc2)N=C(S)NC1c1ccccc1` (configuration not stated), in the assay on Rattus norvegicus [1], the “log(activity)” value is reported as 0.65. `COc1ccc(C2NC(S)=NC(c3ccc(C)cc3)=C2CC(=O)O)cc1` (configuration not stated): the “log(activity)” value with Rattus norvegicus [1] was found to be 0.96. Take `N=C1NC(c2ccccc2)=C(CC(=O)O)C(c2ccco2)N1` (configuration not stated): the “log(activity)” value in the assay with Rattus norvegicus [1] is 0.55.

As to `COc1ccc(C2NC(=N)NC(c3ccc(C)cc3)=C2CC(=O)O)cc1` (configuration not stated), the “log(activity)” value in the assay with Rattus norvegicus [1] was determined as 0.88. Take `COc1ccc(OC)c(C2NC(=N)NC(c3ccc(S(C)(=O)=O)cc3)=C2c2ccccc2)c1` (configuration not stated): the inhibition in vivo at 20 mg/kg in the assay on Rattus norvegicus [2] was 10.7%; in the assay with Rattus norvegicus [3], 25.2%; in the assay on Rattus norvegicus [4] it was 24.3%; in the assay on Rattus norvegicus [5], 20.3%. With `Cc1ccc(C2=C(CC(=O)O)C(c3cccnc3)NC(S)=N2)cc1` (configuration not stated), in the assay on Rattus norvegicus [1], the “log(activity)” value stood at 0.11. Regarding `O=C(O)CC1=C(c2ccccc2)N=C(S)NC1c1cccs1` (configuration not stated), the “log(activity)” value with Rattus norvegicus [1] was determined as 0.64. As to `COc1ccc(C2NC(=N)NC(c3ccc(S(C)(=O)=O)cc3)=C2c2ccccc2)cc1OC` (configuration not stated), the inhibition in vivo at 20 mg/kg in the assay with Rattus norvegicus [2] is 11.3%; in the assay with Rattus norvegicus [3], 24.8%; with Rattus norvegicus [7], 3.9%; with Rattus norvegicus [4] it was 18.6%; in the assay on Rattus norvegicus [5], 37.1%.

With `N=C1NC(c2ccc(Cl)cc2)=C(CC(=O)O)C(c2ccccc2)N1` (configuration not stated), the “log(activity)” value with Rattus norvegicus [1] was 0.78. As for `O=C(O)CC1=C(c2ccccc2)N=C(S)NC1c1ccccc1` (configuration not stated), the “log(activity)” value in the assay with Rattus norvegicus [1] is on record as 0.52. `COc1ccc(C2NC(=S)NC(c3ccc(S(C)(=O)=O)cc3)=C2c2ccccc2)c(OC)c1` (configuration not stated): the inhibition in vivo at 20 mg/kg was found to be 15.3% with Rattus norvegicus [3], 26.7% in the assay on Rattus norvegicus [4] and 10.2% in the assay on Rattus norvegicus [5]. Turning to `N=C1NC(c2ccccc2)=C(CC(=O)O)C(c2cccnc2)N1` (configuration not stated), the “log(activity)” value in the assay on Rattus norvegicus [1] is 0.3. `COc1ccc(C2NC(=O)NC(c3ccc(S(C)(=O)=O)cc3)=C2c2ccccc2)c(OC)c1` (configuration not stated): the values for the inhibition in vivo at 20 mg/kg with Rattus norvegicus [3], in the assay with Rattus norvegicus [4] and in the assay with Rattus norvegicus [5] were 21.6%, 28.1% and 39.1%, respectively. As to `N=C1NC(c2ccc(Cl)cc2)=C(CC(=O)O)C(c2cccnc2)N1` (configuration not stated), the “log(activity)” value with Rattus norvegicus [1] turned out to be 0.54. In the case of `Cc1ccc(C2=C(CC(=O)O)C(c3cccs3)NC(S)=N2)cc1` (configuration not stated), the “log(activity)” value in the assay with Rattus norvegicus [1] was 0.28. Same read-out and setting: with `Cc1ccc(C2=C(CC(=O)O)C(c3ccco3)NC(S)=N2)cc1` (configuration not stated) the figure was 0.31. Consider `Cc1ccc(-c2cc(C(F)(F)F)nn2-c2ccc(S(N)(=O)=O)cc2)cc1` [CELECOXIB], for which the inhibition in vivo at 20 mg/kg in the assay on Rattus norvegicus [2] came out at 17.9%; with Rattus norvegicus [3], 48.2%; with Rattus norvegicus [7], 6.49%; in the assay on Rattus norvegicus [4], 41.9%; in the assay with Rattus norvegicus [5], 32.5%. For the compound `O=C(O)CC1=C(c2ccccc2)N=C(S)NC1c1ccc(Cl)cc1` (configuration not stated), the “log(activity)” value in the assay with Rattus norvegicus [1] is given as 0.88. For the compound `Cc1ccc(C2=C(CC(=O)O)C(c3ccccc3)NC(S)=N2)cc1` (configuration not stated), the “log(activity)” value in the assay on Rattus norvegicus [1] is given as 0.82. In the case of `COc1ccc(C2NC(=N)NC(c3ccc(Cl)cc3)=C2CC(=O)O)cc1` (configuration not stated), the “log(activity)” value with Rattus norvegicus [1] was found to be 0.92.

For the compound `COc1ccc(C2NC(S)=NC(c3ccc(Cl)cc3)=C2CC(=O)O)cc1` (configuration not stated), the “log(activity)” value in the assay with Rattus norvegicus [1] came to 1.02. With `N=C1NC(c2ccc(Cl)cc2)=C(CC(=O)O)C(c2cccs2)N1` (configuration not stated), in the assay on Rattus norvegicus [1], the “log(activity)” value was 0.64. For the compound `O=C(O)CC1=C(c2ccc(Cl)cc2)N=C(S)NC1c1cccnc1` (configuration not stated), in the assay on Rattus norvegicus [1], the “log(activity)” value was 0.35.

With `Cc1ccc(C2=C(CC(=O)O)C(c3ccc(Cl)cc3)NC(=N)N2)cc1` (configuration not stated), the “log(activity)” value in the assay on Rattus norvegicus [1] turned out to be 0.68. Turning to `Cc1ccc(C2=C(CC(=O)O)C(c3cccs3)NC(=N)N2)cc1` (configuration not stated), in the assay on Rattus norvegicus [1], the “log(activity)” value is on record as 0.64. With `CN(C)c1ccc(C2NC(=O)NC(c3ccc(Cl)cc3)=C2c2ccc(S(C)(=O)=O)cc2)cc1` (configuration not stated), the inhibition in vivo at 20 mg/kg with Rattus norvegicus [2] is 16.1%; in the assay on Rattus norvegicus [3] it was 18%; in the assay on Rattus norvegicus [4] it was 27.6%; in the assay with Rattus norvegicus [5], 28.9%. Turning to `N=C1NC(c2ccccc2)=C(CC(=O)O)C(c2cccs2)N1` (configuration not stated), the “log(activity)” value in the assay with Rattus norvegicus [1] is on record as 0.51. In the case of `Cc1ccc(C2=C(CC(=O)O)C(c3ccco3)NC(=N)N2)cc1` (configuration not stated), in the assay on Rattus norvegicus [1], the “log(activity)” value came out at 0.54. Take `Cc1ccc(C2=C(CC(=O)O)C(c3ccccc3)NC(=N)N2)cc1` (configuration not stated): the “log(activity)” value with Rattus norvegicus [1] came out at 0.82. `N=C1NC(c2ccccc2)=C(CC(=O)O)C(c2ccc(Cl)cc2)N1` (configuration not stated): in the assay with Rattus norvegicus [1], the “log(activity)” value is on record as 0.64. Still for that read-out and setting: with `O=C(O)CC1=C(c2ccccc2)N=C(S)NC1c1cccnc1` (configuration not stated) the figure was 0.46. With `COc1ccc(C2NC(=N)NC(c3ccccc3)=C2CC(=O)O)cc1` (configuration not stated), in the assay on Rattus norvegicus [1], the “log(activity)” value was 0.82. As for `COc1ccc(C2NC(S)=NC(c3ccccc3)=C2CC(=O)O)cc1` (configuration not stated), the “log(activity)” value with Rattus norvegicus [1] is given as 0.92. In the case of `N=C1NC(c2ccccc2)=C(CC(=O)O)C(c2ccccc2)N1` (configuration not stated), the “log(activity)” value in the assay on Rattus norvegicus [1] came out at 0.64. In the case of `O=C(O)CC1=C(c2ccccc2)N=C(S)NC1c1ccco1` (configuration not stated), the “log(activity)” value in the assay with Rattus norvegicus [1] is given as 0.57. Same read-out and setting: the figure for `N=C1NC(c2ccc(Cl)cc2)=C(CC(=O)O)C(c2ccc(Cl)cc2)N1` (configuration not stated) is 0.74; for `Cc1ccc(C2=C(CC(=O)O)C(c3ccc(Cl)cc3)NC(S)=N2)cc1` (configuration not stated) it is 0.72. Turning to `COc1ccc(C2NC(=N)NC(c3ccc(Cl)cc3)=C2c2ccc(S(C)(=O)=O)cc2)cc1` (configuration not stated), the inhibition in vivo at 20 mg/kg with Rattus norvegicus [2] is 28.6%; in the assay on Rattus norvegicus [3], 30.2%; with Rattus norvegicus [7] it was 15.6%; in the assay on Rattus norvegicus [4], 20.5%; in the assay on Rattus norvegicus [5], 43.6%. Turning to `COc1ccc(OC)c(C2NC(=O)NC(c3ccc(S(C)(=O)=O)cc3)=C2c2ccccc2)c1` (configuration not stated), the inhibition in vivo at 20 mg/kg in the assay with Rattus norvegicus [2] worked out at 17.3%; in the assay on Rattus norvegicus [3], 35.6%; with Rattus norvegicus [4], 19.1%; in the assay with Rattus norvegicus [5], 24.4%. Take `O=C(O)CC1=C(c2ccc(Cl)cc2)N=C(S)NC1c1cccs1` (configuration not stated): the “log(activity)” value with Rattus norvegicus [1] turned out to be 0.54.

Regarding `Cc1ccc(C2=C(CC(=O)O)C(c3cccnc3)NC(=N)N2)cc1` (configuration not stated), in the assay with Rattus norvegicus [1], the “log(activity)” value is 0.58.

Usually inhibition in vivo stands for the change of the read-out against control, counted positive when it falls. Broadly, the inhibition is the share of the control response that was lost under treatment. High values mean a strong effect, low ones a weak effect.
